Reference: ChEMBL document CHEMBL1145383, “Synthesis of stable and potent delta/mu opioid peptides: analogues of H-Tyr-c[D-Cys-Gly-Phe-D-Cys]-OH by ring-closing metathesis” (J Med Chem, 2007)

Assays:
[1] = target: Delta-type opioid receptor (Mus musculus, UniProt P32300); assay: Agonist activity at delta opioid receptor in mouse vas deferens assessed as inhibition of electrically-evoked muscle contraction; assay type: functional, tissue-based
How it was run: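 Mouse vas deferens from male ICR mice (25–30 g), bathed in oxygenated (95% O2/5% CO2) magnesium-free Krebs bicarbonate at 37 °C. Tension 0.5 g, stimulated transmurally at 0.1 Hz with 2.0 ms pulses at supramaximal voltage. Agonist contact 3 min, then rinse and 8 min recovery. IC50 from Hill fit of mean data, n ≥ 4 tissues.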

Mu-type opioid receptor [2] = target: Mu-type opioid receptor (Cavia porcellus, UniProt P97266); assay: Agonist activity at mu opioid receptor in isolated guinea pig ileum assessed as inhibition of electrically-evoked myenteric muscle contraction; assay type: functional, tissue-based
How it was run: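 Longitudinal muscle-myenteric plexus from male Hartley guinea pigs (150–400 g), in oxygenated (95% O2/5% CO2) Krebs bicarbonate at 37 °C. Tension 1 g, transmural stimulation at 0.1 Hz with 0.4 ms pulses at supramaximal voltage. Agonist left 3 min, then washout and 8 min re-equilibration. IC50 by nonlinear least-squares Hill fit of mean data from at least four tissues.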

[3] = target: Kappa-type opioid receptor (Cavia porcellus, UniProt P41144); assay: Displacement of [3H]U-69593 from kappa opioid receptor in guinea pig brain membrane; assay type: cell membranes
[4] = target: T1, Delta-type opioid receptor (Homo sapiens, UniProt P41143); assay: Agonist activity at human delta opioid receptor by [35S]GTP-gamma-S binding assay; assay type: functional
How it was run: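 Cells expressing hDOR were incubated with increasing test concentrations plus 0.1 nM [35S]GTPγS, in duplicate, for 90 min at 30 °C. Reaction stopped by vacuum filtration through GF/B filters pretreated with assay buffer. Filters washed four times with ice-cold 15 mM Tris/120 mM NaCl, pH 7.4, and bound label counted by liquid scintillation after overnight extraction.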

[5] = target: T1, Delta-type opioid receptor; assay: Agonist activity at human delta opioid receptor by [35S]GTP-gamma-S binding assay relative to control; assay type: functional
Mu-type opioid receptor [6] = target: T2, Mu-type opioid receptor (Homo sapiens, UniProt P35372); assay: Agonist activity at human mu opioid receptor by [35S]GTP-gamma-S binding assay; assay type: functional
Mu-type opioid receptor [7] = target: T2, Mu-type opioid receptor; assay: Agonist activity at human mu opioid receptor by [35S]GTP-gamma-S binding assay relative to control; assay type: functional

T1 sequence (P41143 whole entry): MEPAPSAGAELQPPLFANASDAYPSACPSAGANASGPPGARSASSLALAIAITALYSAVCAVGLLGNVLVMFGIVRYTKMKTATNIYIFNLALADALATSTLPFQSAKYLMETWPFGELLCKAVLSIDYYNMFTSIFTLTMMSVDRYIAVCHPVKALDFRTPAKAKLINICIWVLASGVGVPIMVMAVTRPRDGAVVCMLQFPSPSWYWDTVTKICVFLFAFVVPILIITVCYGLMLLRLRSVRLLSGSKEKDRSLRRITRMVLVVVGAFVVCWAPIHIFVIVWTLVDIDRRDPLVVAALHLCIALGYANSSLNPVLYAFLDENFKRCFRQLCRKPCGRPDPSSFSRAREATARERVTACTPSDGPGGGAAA
Chain of Delta-type opioid receptor (Mus musculus, UniProt P32300) (P32300 whole entry): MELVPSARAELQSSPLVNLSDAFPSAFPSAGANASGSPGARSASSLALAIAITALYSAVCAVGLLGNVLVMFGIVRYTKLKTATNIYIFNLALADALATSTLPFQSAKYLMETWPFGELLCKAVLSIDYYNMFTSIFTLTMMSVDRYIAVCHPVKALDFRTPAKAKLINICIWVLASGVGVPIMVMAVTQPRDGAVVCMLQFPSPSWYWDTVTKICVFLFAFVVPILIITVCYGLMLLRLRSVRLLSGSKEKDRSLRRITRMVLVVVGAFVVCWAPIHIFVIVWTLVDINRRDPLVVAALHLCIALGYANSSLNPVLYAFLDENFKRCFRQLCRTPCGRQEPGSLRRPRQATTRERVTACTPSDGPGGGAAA
Chain of Kappa-type opioid receptor (P41144 whole entry): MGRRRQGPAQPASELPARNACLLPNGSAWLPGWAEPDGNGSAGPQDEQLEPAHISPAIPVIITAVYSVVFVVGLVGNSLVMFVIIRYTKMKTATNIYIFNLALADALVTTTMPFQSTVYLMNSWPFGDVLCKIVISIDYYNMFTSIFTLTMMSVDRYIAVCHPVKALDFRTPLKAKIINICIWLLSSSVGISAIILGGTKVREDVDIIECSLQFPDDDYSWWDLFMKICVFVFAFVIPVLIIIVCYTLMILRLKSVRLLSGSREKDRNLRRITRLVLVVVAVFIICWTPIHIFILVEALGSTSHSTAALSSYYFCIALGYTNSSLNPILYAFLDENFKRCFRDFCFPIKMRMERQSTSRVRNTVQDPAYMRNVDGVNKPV
Chain of Mu-type opioid receptor (Cavia porcellus, UniProt P97266) (P97266 whole entry): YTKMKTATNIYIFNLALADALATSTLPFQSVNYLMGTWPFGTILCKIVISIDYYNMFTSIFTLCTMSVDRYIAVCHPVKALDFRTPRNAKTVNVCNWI
T2 sequence (P35372 whole entry): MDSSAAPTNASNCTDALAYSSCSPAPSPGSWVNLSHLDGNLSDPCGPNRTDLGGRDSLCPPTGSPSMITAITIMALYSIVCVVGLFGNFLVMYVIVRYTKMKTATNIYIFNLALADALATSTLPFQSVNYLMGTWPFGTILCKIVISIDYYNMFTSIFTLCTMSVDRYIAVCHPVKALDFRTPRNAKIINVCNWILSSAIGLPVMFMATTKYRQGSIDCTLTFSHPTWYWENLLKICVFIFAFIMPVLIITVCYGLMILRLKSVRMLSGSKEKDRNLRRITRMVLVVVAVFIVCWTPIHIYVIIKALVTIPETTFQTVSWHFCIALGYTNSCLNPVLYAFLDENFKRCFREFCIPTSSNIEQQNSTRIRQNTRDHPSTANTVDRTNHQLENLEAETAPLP

| SMILES | IC50 [1] | IC50 (Mu-type opioid receptor [2]) | Ki [3] | EC50 [4] | Emax [5] | EC50 (Mu-type opioid receptor [6]) | Emax (Mu-type opioid receptor [7]) |
| --- | --- | --- | --- | --- | --- | --- | --- |
| N[C@@H](Cc1ccc(O)cc1)C(=O)N[C@@H]1C/C=C/C[C@H](C(=O)O)NC(=O)[C@H](Cc2ccccc2)NC(=O)CNC1=O | 0.76 nM | 5.2 nM | 74.8 nM | 0.88 nM | 128% | 2.65 nM | 70% |
| N[C@@H](Cc1ccc(O)cc1)C(=O)N[C@@H]1C/C=C\C[C@H](C(=O)O)NC(=O)[C@H](Cc2ccccc2)NC(=O)CNC1=O | 0.59 nM | 5.3 nM | 576 nM | 0.83 nM | 121% | 2.35 nM | 65% |
| C=CC[C@@H](NC(=O)[C@H](Cc1ccccc1)NC(=O)CNC(=O)[C@@H](CC=C)NC(=O)[C@@H](N)Cc1ccc(O)cc1)C(=O)O | 5.7 nM | 34 nM | 3870 nM |  |  |  |  |
| N[C@@H](Cc1ccc(O)cc1)C(=O)N[C@@H]1CCCC[C@H](C(=O)O)NC(=O)[C@H](Cc2ccccc2)NC(=O)CNC1=O | 3.4 nM | 59 nM | 3960 nM |  |  |  |  |
